Consider one substance from PMC3698760 (Journal of the American Heart Association: Cardiovascular …, 2013).

The subject of series [1] is human monocyte‐derived macrophages. The series can be described thus: Cellular cholesterol efflux in human monocyte-derived macrophages. Particulars: 20 μg/mL, 4 hours, n=4 to 5. It counts as cell-based. The procedure, abridged:
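Human peripheral blood monocyte-derived macrophages isolated by Lymphoprep gradient. Cells were radiolabelled with ³H-cholesterol and kept in serum-free medium containing 0.2% BSA. Efflux to 20 μg/mL acceptor (apoA-I or test peptide) or no acceptor was measured over 4 h.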

A further series addresses ABCA1 (Homo sapiens, UniProt O95477). The series can be described thus: Cholesterol efflux in CHO-ldlA7 cells transfected with human ABCA1 cDNA. It counts as cell-based. Particulars: 20 μg/mL, 4 hours, n=6. The procedure, abridged: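 CHO-ldlA7 cells seeded at 80–90% confluence were transiently transfected (Lipofectamine 2000) with human ABCA1 cDNA in pcDNA3.1 or with empty vector (mock). Cells were labelled with ³H-cholesterol in serum-free medium with 0.2% BSA. Efflux over 4 h was measured with or without 20 μg/mL human apoA-I or test peptide; n=6.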

The subject of the next series is human erythrocytes. The series can be described thus: Hemolysis assay. In kind it is cell-based. The settings on record: 1% human erythrocytes in PBS, 10 minutes at 37°C; up to 1.0 mg/mL; OD 540 nm. The procedure, abridged:
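Erythrocytes from EDTA blood of 4 human donors, washed 3 times in PBS to remove plasma and buffy coat. A 1% suspension in PBS was incubated with or without test peptide for 10 min at 37°C. Hemoglobin in the supernatant was read at 540 nm and expressed as percentage of Triton X-100 lysis; mean±SD.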

The nature of series [2]: Size analysis of HDL interacting with FAMP. Particulars: human HDL 2.22 mg/mL, 60 minutes at 37°C; 50, 250, 500 μg/mL FAMP5. The procedure, abridged:
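Human HDL, adjusted to 2.22 mg/mL in saline containing 0.1% EDTA (pH 7.4), was incubated with 50, 250 or 500 μg/mL test peptide for 60 min at 37°C. Samples were run on nondenaturing 5–20% gradient polyacrylamide gel in Tris-glycine (pH 7.5) for 3 h at 20 mA on ice, then stained with Coomassie R-250.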

A further series relates to apoE‐deficient mice. The series can be described thus: Plasma lipid profiles by enzymatic assay, 16-week treatment. In kind it is in vivo. The settings on record: 16 weeks; for HDL Cholesterol / Total Cholesterol / Triglyceride: 3 times a week, high-fat-fed apoE-deficient mice, mean±SD. The procedure, abridged: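 Overnight-fasting plasma taken after 16 weeks from 19 of 23 high-fat-fed apoE−/− mice. Dosing was i.p. 3 times weekly with scrambled peptide or test peptide at 10 or 50 mg/kg per day. Total cholesterol, triglyceride and HDL cholesterol were measured by enzymatic assay; mean±SD.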

[3] abbreviates: high-dose 50 mg/kg per day i.p., n=7.
Setting [4] is: low-dose 10 mg/kg per day i.p., n=5.

ABCA1, sequence (O95477 whole entry): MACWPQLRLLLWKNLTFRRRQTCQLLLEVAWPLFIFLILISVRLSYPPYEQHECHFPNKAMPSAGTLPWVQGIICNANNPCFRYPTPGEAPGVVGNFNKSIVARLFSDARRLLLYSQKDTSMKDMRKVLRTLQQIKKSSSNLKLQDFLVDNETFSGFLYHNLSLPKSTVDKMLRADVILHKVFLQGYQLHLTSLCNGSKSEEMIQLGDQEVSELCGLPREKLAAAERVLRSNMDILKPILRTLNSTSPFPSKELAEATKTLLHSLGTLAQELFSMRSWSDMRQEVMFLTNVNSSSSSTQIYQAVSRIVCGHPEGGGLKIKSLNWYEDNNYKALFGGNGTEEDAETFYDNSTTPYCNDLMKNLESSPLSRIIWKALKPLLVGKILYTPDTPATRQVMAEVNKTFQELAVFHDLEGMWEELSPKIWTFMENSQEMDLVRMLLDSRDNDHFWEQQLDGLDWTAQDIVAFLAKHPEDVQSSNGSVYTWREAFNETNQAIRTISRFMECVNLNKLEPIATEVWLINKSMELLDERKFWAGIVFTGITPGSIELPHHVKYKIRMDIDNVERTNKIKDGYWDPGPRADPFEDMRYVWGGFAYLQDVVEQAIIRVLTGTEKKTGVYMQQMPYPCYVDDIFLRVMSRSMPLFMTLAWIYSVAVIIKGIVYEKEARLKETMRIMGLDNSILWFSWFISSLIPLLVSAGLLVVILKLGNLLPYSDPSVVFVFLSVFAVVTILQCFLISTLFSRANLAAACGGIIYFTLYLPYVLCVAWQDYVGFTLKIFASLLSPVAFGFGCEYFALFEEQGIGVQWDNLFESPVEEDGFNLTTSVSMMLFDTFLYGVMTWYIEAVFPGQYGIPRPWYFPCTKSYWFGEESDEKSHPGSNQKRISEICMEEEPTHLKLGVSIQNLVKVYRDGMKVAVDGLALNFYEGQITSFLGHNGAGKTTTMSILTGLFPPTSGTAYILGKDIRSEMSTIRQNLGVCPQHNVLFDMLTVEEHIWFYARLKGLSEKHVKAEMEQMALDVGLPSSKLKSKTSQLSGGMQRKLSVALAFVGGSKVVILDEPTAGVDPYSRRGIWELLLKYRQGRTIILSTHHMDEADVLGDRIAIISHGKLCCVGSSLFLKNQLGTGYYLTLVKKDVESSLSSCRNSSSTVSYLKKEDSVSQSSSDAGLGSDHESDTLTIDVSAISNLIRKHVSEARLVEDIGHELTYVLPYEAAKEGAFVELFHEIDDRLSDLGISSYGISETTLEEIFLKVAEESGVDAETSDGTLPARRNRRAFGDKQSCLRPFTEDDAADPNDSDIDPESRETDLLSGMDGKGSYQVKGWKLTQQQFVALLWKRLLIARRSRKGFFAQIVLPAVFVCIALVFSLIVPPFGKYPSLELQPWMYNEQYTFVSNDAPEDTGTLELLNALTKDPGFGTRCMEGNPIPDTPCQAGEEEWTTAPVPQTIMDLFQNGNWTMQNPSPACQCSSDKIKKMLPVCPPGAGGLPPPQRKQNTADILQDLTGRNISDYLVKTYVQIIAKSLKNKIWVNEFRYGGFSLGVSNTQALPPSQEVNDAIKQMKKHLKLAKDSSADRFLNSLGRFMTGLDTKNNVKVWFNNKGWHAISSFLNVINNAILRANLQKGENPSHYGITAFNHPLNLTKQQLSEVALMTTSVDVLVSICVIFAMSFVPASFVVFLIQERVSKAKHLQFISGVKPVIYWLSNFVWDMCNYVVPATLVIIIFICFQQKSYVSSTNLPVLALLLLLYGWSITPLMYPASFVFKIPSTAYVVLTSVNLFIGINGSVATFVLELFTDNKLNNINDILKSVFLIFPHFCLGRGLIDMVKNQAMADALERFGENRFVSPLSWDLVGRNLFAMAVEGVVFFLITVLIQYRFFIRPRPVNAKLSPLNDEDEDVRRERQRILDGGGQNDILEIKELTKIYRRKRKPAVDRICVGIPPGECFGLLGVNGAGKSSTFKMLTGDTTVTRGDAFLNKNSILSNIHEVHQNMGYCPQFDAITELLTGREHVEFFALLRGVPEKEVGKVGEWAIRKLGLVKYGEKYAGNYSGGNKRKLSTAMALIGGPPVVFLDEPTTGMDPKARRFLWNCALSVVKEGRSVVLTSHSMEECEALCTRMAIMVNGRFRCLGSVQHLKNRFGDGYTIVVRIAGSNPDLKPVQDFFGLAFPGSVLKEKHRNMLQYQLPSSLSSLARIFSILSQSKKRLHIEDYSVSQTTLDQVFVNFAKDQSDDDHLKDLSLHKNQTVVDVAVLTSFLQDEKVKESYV

For H-ALEHLFTLYEKALKALEDLLKKLL-OH [FAMP5], the cholesterol efflux result in series [1] is recorded as “induced cholesterol efflux significantly more than human apoA‐I”. At ABCA1, the “cholesterol efflux after transient transfection with ABCA1 cDNA vs mock” value is “significantly upregulated”. Moreover, the “red cell hemolysis (percentage of the Triton X‐100 lysis)” value in the series with human erythrocytes was “only limited effects”. Further, the “HDL particle size on polyacrylamide gel electrophoresis” value in series [2] is on record as “generated pre‐β1 HDL‐like small particles”. Moreover, in the series on apoE‐deficient mice (setting [3]), the “HDL Cholesterol” value turned out to be 12.6 ± 3.7 mg/dL, the “Total Cholesterol” value is 1439.5 ± 271.5 mg/dL and the Triglyceride was determined as 102.7 ± 18.3 mg/dL. For the same substance, the “effect on plasma total cholesterol, triglyceride, and HDL cholesterol levels” value in the series on apoE‐deficient mice (low and high doses, enzymatic assay) is “no significant effects”. In the series with apoE‐deficient mice (setting [4]), the “HDL Cholesterol” value was 16.6 ± 4.8 mg/dL, the “Total Cholesterol” value was found to be 1532.8 ± 589.6 mg/dL and the Triglyceride was determined as 120.0 ± 41.6 mg/dL.
